Source: ChEMBL document CHEMBL1122670, “Synthesis of previously inaccessible quinazolines and 1,4-benzodiazepines as potential anticonvulsants” (J Med Chem, 1984)

Assays:
Mus musculus [1] = test: Evaluated for seizure threshold test at a dose 300 mg/kg &MMT is the maximal metrazole threshold to tonic flexion.; type: functional
How it was run: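 0.5% pentylenetetrazol (with 0.9% NaCl and 0.001% heparin) was infused into a lateral tail vein at 6.31 μL/s. Time to 3 s of persistent clonus (MST) or hindlimb tonic flexion (MMT) was converted to mg/kg infused. Tested at 0.5 h (some at 4 h or 1 h). Results are % change from controls, by Student's t test.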

[2] = Compound was determined in rotarod test and expressed as TD50; type: ADME, organism-based; details: mouse, in vivo
How it was run: (§1)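 ADD Program screen in mice. Doses of 30, 100, 300 and 600 mg/kg were given, four animals per dose, with tests at 30 min and at 4 h. sc Met endpoint: no threshold seizure (single clonic spasm of 5 s) after an sc convulsant dose 99 of pentylenetetrazol. Rotorod assessed acute neurotoxicity.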

Mus musculus [3] = test: Effective dose (ED50) was determined (at 4hi)n sc Met (pentylenetetrazole) seizure threshold test; type: functional
How it was run: as §1, with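 “neurotoxicity. ED50/TD50 were estimated graphically; Litchfield-Wilcoxon 95% confidence limits were added for selected cases.” for “neurotoxicity.”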

Mus musculus [4] = test: Evaluated for seizure threshold test at a dose 300 mg/kg &MST is the metrazole seizure threshold to persistent clonus; type: functional
How it was run: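 At 0.5 h (some at 1 or 4 h), 0.5% pentylenetetrazol in 0.9% NaCl with 0.001% heparin was infused into the tail vein at 6.31 μL/s. Time to 3 s persistent clonus (MST) or tonic flexion (MMT) was converted to mg/kg, reported as % change vs controls, Student's t test.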

`Cc1cc2c(c(C#N)c1C)NC(=O)NC2c1ccccc1` (centres undefined) gave a Change (Mus musculus [1]) of 22%, a TD50 [2] of over 1000 mg/kg and an ED50 (Mus musculus [3]) of 600 mg/kg. The Change (Mus musculus [4]) was 36%.
